This is an account of results in ChEMBL document CHEMBL1144149, “DNA polymerase beta inhibitors from Tetracera boiviniana” (J Nat Prod, 1999).

The test system of experiment [1] is P388D1. Nature of the experiment: Potentiation of 75 nM bleomycin induced cytotoxicity in mouse P388D1 cells at 10 uM assessed as cell viability after 6 hrs by trypan blue exclusion assay. The format is functional. Put shortly:
(§1)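 P-388D1 suspension cells were grown in DMEM (4500 mg glucose/L) with 10% donor horse serum and antibiotics at 37 °C in 5% CO2. Cells at ca. 5 × 10^5 cells/mL were stabilized for 1 h, then exposed to compound alone or together with 75 nM bleomycin (blenoxane) for 6 h. Final DMSO was 0.25%. Viability was read by trypan blue exclusion as % of control.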

For experiment [2], the target named is DNA polymerase beta (Rattus norvegicus) (UniProt P06766). The conditions noted are these: 50 ug/mL.
Experiment [3] shares this target. Conditions: 10 ug/mL.
A short description of experiment [4]: Cytotoxicity against mouse P388D1 cells at 10 uM after 6 hrs by trypan blue exclusion assay. Type of experiment: functional. Put shortly:
as §1

Take `C=C(C)[C@@H]1CC[C@]2(C(=O)O)CC[C@]3(C)[C@H](CC[C@@H]4[C@@]5(C)CC[C@H](O)C(C)(C)[C@@H]5CC[C@]43C)[C@@H]12` [BETULINIC ACID]: the Activity in experiment [1] was found to be 70%; in experiment [4], 99%. In addition, the inhibition in experiment [2] is 96%; in experiment [3], 63%.
